Measurements taken from ChEMBL document CHEMBL1128569, “N-acyl-2-substituted-1,3-thiazolidines, a new class of non-narcotic antitussive agents: studies leading to the discovery of ethyl 2-[(2-methoxyphenoxy)methyl]-beta-oxothiazolidine-3-propanoate” (J Med Chem, 1995).

Experiments:
[1] = test system: Cavia porcellus; test: Antitussive activity by inhibition of irritant citric acid aerosol-induced coughing in guinea pig upon oral administration.; type: functional
Summary of the method: (§1)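 Male guinea pigs (350-400 g) exposed in a box to 7.5% citric acid aerosol for 5 min, and coughs counted as the basal value. Next day, after overnight fasting, animals (6-8/dose) were gavaged with compound in water or 0.5% methyl cellulose (2 mL/kg) 1 h before re-exposure. Activity is the reduction in coughs versus the basal count. ED50 is the dose giving 50% reduction (Cochran and Snedecor).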

[2] = Acute toxicity was determined in mice upon peroral administration; type: organism-based; details: mouse, in vivo, po
Summary of the method: (§2)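 Swiss mice of both sexes, groups of six, dosed by gavage at several doses up to 1000 mg/kg. Compound dissolved in water or suspended in 0.5% carboxymethyl cellulose, 10 mL/kg. Deaths recorded over 1-7 days. LD50 obtained by logit transformation.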

[3] = test system: Cavia porcellus; test: Antitussive activity was evaluated by inhibition of irritant aerosol-induced coughing by (po) administration of 30 mg/kg in guinea pig; type: functional; summary of the method: as §1
[4] = Lethality in mice following p.o. administration.; type: ADME, organism-based; details: mouse, in vivo, po; summary of the method: as §2
[5] = test system: Cavia porcellus; test: Inhibition of irritant electrically-induced coughing in guinea pig trachea following p.o. administration.; type: functional; details: po
Summary of the method: (§3)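 Guinea pigs under ketamine (10 mg/kg im) and xylazine (3 mg/kg im) anaesthesia, with an electrode wrapped around the trachea about 1.5 cm above the bifurcation and an indifferent electrode on the dorsal skin. Coughs during stimulation counted as the basal value. Groups of 6-8/dose were gavaged with compound in water or 0.5% methyl cellulose (2 mL/kg). Activity is the cough reduction versus basal. ED50 is the dose giving 50% reduction.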

[6] = test system: Cavia porcellus; test: Antitussive activity was evaluated by inhibition of irritant citric acid aerosol-induced coughing in guinea pig upon oral administration at 30 mg/kg dose; type: functional; summary of the method: as §1
[7] = test system: Cavia porcellus; test: Antitussive activity was evaluated by inhibition of irritant electrically-induced coughing in guinea pig trachea upon oral administration at 30 mg/kg; type: functional; summary of the method: as §3
[8] = test system: Cavia porcellus; test: Antitussive activity was evaluated by inhibition of irritant electrically-induced coughing by (po) administration in guinea pig; type: functional; summary of the method: as §3
[9] = test system: Cavia porcellus; test: Antitussive activity was evaluated by inhibition of irritant aerosol-induced coughing by (po) administration in guinea pig; type: functional; summary of the method: as §1

| Structure (SMILES) | ED50 [1] [mg/kg] | LD50 [2] [mg/kg] | ED50 [5] [mg/kg] | other results |
| --- | --- | --- | --- | --- |
| COc1ccccc1OCC1SCCN1C(=O)CC(=O)NCc1cccnc1.O=C(O)/C=C/C(=O)O (stereo not drawn) | 57 | 677 |  |  |
| CCOC(=O)CC(=O)N1CCSC1COc1ccccc1O (stereo not drawn) | 20 | > 1000 |  |  |
| COc1ccccc1OCC1SCCN1C(=O)CSC(=O)c1cccnc1 (stereo not drawn) |  |  |  | inhibition in vivo at 30 mg/kg [3]: < 20%; LD50 [4]: > 1000 mg/kg |
| O=C(O)[C@@H]1CSC(CCc2ccccc2O)N1 (stereo partly drawn) |  | > 1000 | 45 | inhibition in vivo at 30 mg/kg [6]: < 20% |
| COc1ccccc1OCC1SCCN1C(=O)CS (stereo not drawn) |  |  |  | inhibition in vivo at 30 mg/kg [6]: < 20% |
| CC(=O)SCC(=O)Oc1ccccc1OCC1SCCN1C(=O)CSC(C)=O (stereo not drawn) |  |  |  | inhibition in vivo at 30 mg/kg [3]: < 20%; LD50 [4]: > 1000 mg/kg |
| COc1ccccc1OCC1SCCN1C(=O)COC(C)=O (stereo not drawn) |  | > 1000 | 25 |  |
| CCOC(=O)CC(=O)N1CCS(=O)(=O)C1COc1ccccc1OC (stereo not drawn) | 28 | > 1000 |  | inhibition in vivo at 30 mg/kg [7]: < 20% |
| Oc1ccccc1OCC1NCCS1 (stereo not drawn) |  | > 1000 |  |  |
| CCOCCOCC(=O)N1CCSC1COc1ccccc1OC (stereo not drawn) |  | 916 |  | inhibition in vivo at 30 mg/kg [6]: < 20% |
| COc1ccccc1OCC1SCCN1C(=O)CSC(=O)c1cc(OC)c(OC)c(OC)c1 (stereo not drawn) |  |  |  | inhibition in vivo at 30 mg/kg [3]: < 20%; LD50 [4]: > 1000 mg/kg |
| CCOC(=O)[C@@H]1CSC(COc2ccccc2OC)N1 (stereo partly drawn) |  | 757 |  | inhibition in vivo at 30 mg/kg [6]: < 20% |
| COc1ccccc1OCC1SCCN1C(=O)CC(=O)N1CCN(C)CC1 (stereo not drawn) | 27 | 880 |  |  |
| COC(=O)c1ccc(OCC2SCCN2C(=O)Cn2ccnc2)cc1 (stereo not drawn) | 62 | > 1000 |  |  |
| O=C(Cn1ccnc1)N1CCSC1COc1ccccc1O (stereo not drawn) |  |  | 27 |  |
| COc1ccccc1SCC1SCCN1C(=O)Cn1ccnc1 (stereo not drawn) |  | 958 |  | inhibition in vivo at 30 mg/kg [6]: < 20% |
| COc1ccc(OCC2SCCN2C(=O)Cn2ccnc2)cc1 (stereo not drawn) | 48 | > 1000 |  |  |

| Structure (SMILES) | ED50 [1] [mg/kg] | LD50 [2] [mg/kg] | ED50 [5] [mg/kg] | other results |
| --- | --- | --- | --- | --- |
| COc1ccccc1OCC1SCCN1C(=O)C[S+](C)[O-] (stereo not drawn) | 25 | > 1000 | 10 |  |
| COc1ccccc1OCC1SCCN1C(=O)CSC(=O)CN1CCN(C)CC1 (stereo not drawn) |  |  |  | inhibition in vivo at 30 mg/kg [3]: < 20%; LD50 [4]: > 1000 mg/kg |
| COc1ccc(OCC2SCCN2C(=O)CSC(C)=O)cc1 (stereo not drawn) |  |  |  | ED50 [8]: 19 mg/kg; LD50 [4]: > 1000 mg/kg |
| CC(=O)SCC(=O)N1CCSC1CCc1ccccc1O (stereo not drawn) |  |  |  | LD50 [4]: > 1000 mg/kg; ED50 [9]: 61 mg/kg |
| CSCC(=O)N1CCSC1COc1ccccc1O (stereo not drawn) |  | > 1000 | 28 |  |
| COc1ccccc1OCC1SCCN1C(=O)CC(=O)NCc1ccccn1 (stereo not drawn) | 26 |  | 64 |  |
| COc1ccccc1OCC1SCCN1C(=O)CSC (stereo not drawn) |  |  | 21 |  |
| CC(=O)SCC(=O)N1CCSC1COc1ccccc1O (stereo not drawn) |  |  |  | LD50 [4]: > 1000 mg/kg; ED50 [9]: 60 mg/kg |
| C=CC(=O)N1CCSC1COc1ccccc1OC (stereo not drawn) | 74 | 718 |  |  |
| CCN(CC)CCNC(=O)CC(=O)N1CCSC1COc1ccccc1OC (stereo not drawn) | 56 | 250 |  | inhibition in vivo at 30 mg/kg [7]: < 20% |
| CCOC(=O)CCC(=O)N1CCSC1COc1ccccc1OC (stereo not drawn) | 24 | > 1000 |  |  |
| CNC(=O)CC(=O)N1CCSC1COc1ccccc1OC (stereo not drawn) | 21 | > 1000 | 22 |  |
| COc1ccccc1OCC1SCCN1C(=O)CC(=O)N1CCN(C(c2ccccc2)c2ccccc2)CC1 (stereo not drawn) | 66 | > 1000 | 44 |  |
| CCC(=O)SCC(=O)N1CCSC1COc1ccccc1OC (stereo not drawn) |  |  |  | inhibition in vivo at 30 mg/kg [3]: < 20% |
| COc1ccccc1OCC1N(C(=O)CSC(C)=O)CC[S+]1[O-] (stereo not drawn) |  |  |  | inhibition in vivo at 30 mg/kg [3]: < 20%; LD50 [4]: 620 mg/kg |
| COc1ccccc1OCC1SCCN1C(=O)CC(=O)N1CCN(C(c2ccc(F)cc2)c2ccc(F)cc2)CC1 (stereo not drawn) | 26 | > 1000 | 32 |  |
